The list is not random: actives were taken first. Their share in the collection is about 1.7%.
Rce1 inhib = yeast Ras-converting enzyme inhibition. Q03530. yeast membranes, quenched prenylated peptide cleavage fluorescence. calls only. actives 0.27% (n = 290,000). AID 2563;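 active = fall in fluorescence gain of 50% or more versus controls, with final raw signal at or below 3038400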;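 note: plate controls were neutral control wells for no effect and wells lacking membranes for full effect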
Target sequence (Q03530 whole entry, looked up): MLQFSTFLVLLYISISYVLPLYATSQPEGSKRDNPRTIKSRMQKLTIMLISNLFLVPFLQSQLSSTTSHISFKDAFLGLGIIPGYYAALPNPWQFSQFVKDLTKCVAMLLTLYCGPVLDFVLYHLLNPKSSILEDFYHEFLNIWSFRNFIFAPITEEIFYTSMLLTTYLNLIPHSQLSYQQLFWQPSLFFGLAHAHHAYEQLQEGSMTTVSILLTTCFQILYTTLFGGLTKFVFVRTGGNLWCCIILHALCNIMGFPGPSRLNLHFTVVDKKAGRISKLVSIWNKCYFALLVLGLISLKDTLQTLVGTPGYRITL
AI-2 QS mod = modulates the Vibrio harveyi AI-2 quorum sensing system | activity change, % at 7.5 µM | actives 0.4% (n = 300,000) | Vibrio harveyi JMH597 AI-2 luminescence/OD600 ratio, 9 h; hits give low values; strain lacks LuxN and CqsS sensors; 0 = neutral-control median; in the data active = activity change below about -75%, passing the limit was not always enough;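 note: luminescence divided by OD600 gain over 9 h not by final OD600 alone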
ARNT TACC3 PPI = disrupts binding between human ARNT and TACC3; actives 0.66% (n = 390,000); inhibition, % at 9.99 µM; AlphaScreen His-ARNT PAS-B/GST-TACC3 binding, luminescence; TACC3 fragment carries E629A point mutation; Q9Y6A5; AID 623870;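 active = mean inhibition of replicates at least 50% and at least half of replicates each reaching 50%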;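 note: 0% = complete ARNT plus TACC3 wells and 100% = ARNT alone without TACC3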
CAL PDZ FP-1 = inhibitors of human CAL PDZ peptide binding; Q9HD26; purified CAL PDZ, TMR-peptide fluorescence polarization, 1 h; inhibition, % at 24.9 µM; actives 0.92% (n = 300,000); AID 602252;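 active = mean inhibition of at least 30% with at least half of replicates also reaching 30%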;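 note: 0% = DMSO neutral control and 100% = excess unlabeled competitor peptide PRC23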
CAL PDZ FP-2 = blocks peptide binding to human CAL PDZ domain. AID 504414. inhibition, % at 20 µM. actives 0.02% (n = 330,000). Q9HD26. purified CAL PDZ, TMR-peptide fluorescence polarization, 1 h;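 active = highest replicate inhibition of at least 40%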;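 note: plate controls were DMSO neutral control wells for no effect and unlabeled competitor peptide control wells for full effect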
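Material: tagged CAL PDZ protein CerCALP, purified; buffer or medium: sodium phosphate/NaCl buffer pH 7.4 with TCEP, IgG, Thesit; also added: fluorescent TMR peptide probe; schedule: 1 h incubation at room temperature before polarization reading; technique: fluorescence polarization from S- and P-plane intensities, G-factor corrected; control set: unlabelled peptide and DMSO controls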
The depositor's hits bear a star; ! = not confirmed by another sample.

`Cc1cc(NC(=O)CC(C)C)c(=O)n(Cc2ccccc2F)c1` gave Rce1 inhib inactive, AI-2 QS mod 2, ARNT TACC3 PPI active, CAL PDZ FP-1 -2 and CAL PDZ FP-2 -1.
`Cc1c(OCC(=O)NCc2cccnc2)ccc2c3c(c(=O)oc12)CCC3` gave Rce1 inhib inactive, AI-2 QS mod 17, ARNT TACC3 PPI -1, CAL PDZ FP-1 8 and CAL PDZ FP-2 -3.
O=C1COc2ccc(N3C(=O)C=CC3=O)cc2N1 was read as Rce1 inhib inactive and AI-2 QS mod -81*.
CCCCC(=O)Nc1cc(N(C)C)nc2ccccc12 was read as Rce1 inhib inactive, AI-2 QS mod -1, ARNT TACC3 PPI -5, CAL PDZ FP-1 11 and CAL PDZ FP-2 -1.
Screening COc1cccc(C2C3=C(CC(C)(C)CC3=O)Nc3n[nH]c(C)c32)c1 (centres undefined) returned Rce1 inhib inactive, AI-2 QS mod -10, ARNT TACC3 PPI -2, CAL PDZ FP-1 -4 and CAL PDZ FP-2 -2.
`O=C(N/N=C/c1cc(Br)ccc1O)C(c1ccncc1)N1CCOCC1` (centres undefined) gave Rce1 inhib inactive, AI-2 QS mod 62, ARNT TACC3 PPI 58*, CAL PDZ FP-1 -5 and CAL PDZ FP-2 -2.
Cc1cc(N2CCN(C(c3ccccc3)c3ccccc3)CC2)n2ncnc2n1 was read as Rce1 inhib active, AI-2 QS mod 27, ARNT TACC3 PPI 2, CAL PDZ FP-1 2 and CAL PDZ FP-2 0.
For COc1ccc(NCc2ccccc2[N+](=O)[O-])cc1OC the results were Rce1 inhib inactive, AI-2 QS mod 17, ARNT TACC3 PPI 11, CAL PDZ FP-1 1 and CAL PDZ FP-2 0.
`NC(=O)c1ccc(C23CC4CC(CC(C4)C2)C3)o1` gave Rce1 inhib inactive, AI-2 QS mod 28, CAL PDZ FP-1 -4 and CAL PDZ FP-2 -3.
O=C(/C=C/c1cccc(F)c1)Nc1cc(S(=O)(=O)N2CCOCC2)ccc1Cl was read as ARNT TACC3 PPI 2 and CAL PDZ FP-2 -2.
O=C(O)c1cc(O)c2c(c1)[C@@H]([C@H]1c3cc(C(=O)O)cc(O)c3C(=O)c3c(O[C@@H]4O[C@H](CO)[C@@H](O)[C@H](O)[C@H]4O)cccc31)c1cccc(OC3O[C@H](CO)[C@@H](O)[C@H](O)[C@H]3O)c1C2=O (some centres undefined) was read as Rce1 inhib inactive, AI-2 QS mod 17, ARNT TACC3 PPI 5, CAL PDZ FP-1 37* and CAL PDZ FP-2 13.
Cc1ccc(C)c(CSc2nnc(-c3ccccn3)n2N)c1 was read as Rce1 inhib inactive, AI-2 QS mod 16, ARNT TACC3 PPI -1, CAL PDZ FP-1 -1 and CAL PDZ FP-2 0.
Screening COc1ccc(CN2CCN(Cc3ccccc3C(F)(F)F)CC2)c(OC)c1 returned Rce1 inhib inactive, AI-2 QS mod 10, ARNT TACC3 PPI 3, CAL PDZ FP-1 -7 and CAL PDZ FP-2 0.
Screening CC(C)(C)c1cc(C(=O)NNc2cccc(Cl)c2)n(Cc2ccccc2)n1 returned Rce1 inhib inactive, AI-2 QS mod 16, ARNT TACC3 PPI 5, CAL PDZ FP-1 66* and CAL PDZ FP-2 -1.
For COC(CNC(=O)CNC(=S)N(Cc1ccccc1)Cc1cccnc1)OC the results were Rce1 inhib inactive, AI-2 QS mod 21, ARNT TACC3 PPI -3, CAL PDZ FP-1 84* and CAL PDZ FP-2 1.
For COC(=O)C(CC#Cc1ccc2c(c1)[C@]1(C(=O)N2)[C@H](C(=O)N2CCCCCCC2)[C@H]2C(=O)O[C@H](c3ccccc3)[C@H](c3ccccc3)N2[C@@H]1c1ccc(OCCO)cc1)C(=O)OC the results were ARNT TACC3 PPI 35.
For O=C(O)c1ccc2c(c1)NC(=O)C(N1CCCC1)S2 (centres undefined) the results were Rce1 inhib inactive, AI-2 QS mod 15, ARNT TACC3 PPI 1, CAL PDZ FP-1 1 and CAL PDZ FP-2 -1.
`CC1(C)Cc2c(c(N3CCOCC3)nc3sc4c(NCC5CCCO5)nnnc4c23)CS1` (centres undefined) gave Rce1 inhib inactive, AI-2 QS mod 41, ARNT TACC3 PPI 2, CAL PDZ FP-1 -1 and CAL PDZ FP-2 -2.
Screening COc1ccc(NC(=O)N[C@H]2CC[C@H](CCn3cc(-c4ccccc4)nn3)O[C@H]2CO)cc1 returned ARNT TACC3 PPI -11.
For Cc1ccc(CN(C)C(=O)C2CCC(=O)N(C3CCCCCC3)C2)cc1 (centres undefined) the results were Rce1 inhib inactive, AI-2 QS mod -5, ARNT TACC3 PPI -4, CAL PDZ FP-1 39* and CAL PDZ FP-2 0.
`COc1cc(S(=O)(=O)N2CCCCCC2)ccc1Cl` gave Rce1 inhib inactive, AI-2 QS mod 15, ARNT TACC3 PPI -4, CAL PDZ FP-1 -25 and CAL PDZ FP-2 -1.
Screening CC(=O)Oc1ccccc1C1=NN(C(=O)/C=C/c2ccccc2)C(c2ccccc2)C1 (centres undefined) returned Rce1 inhib inactive, AI-2 QS mod 21, ARNT TACC3 PPI 9, CAL PDZ FP-1 -2 and CAL PDZ FP-2 -1.
O=C(COC(=O)c1ccc([N+](=O)[O-])s1)Nc1ncc(C(F)(F)F)cc1Cl was read as Rce1 inhib inactive, AI-2 QS mod 35, ARNT TACC3 PPI 1, CAL PDZ FP-1 71* and CAL PDZ FP-2 1.
`CC1CCN(S(=O)(=O)c2cccc(C(=O)NCc3ccco3)c2)CC1` gave Rce1 inhib inactive, AI-2 QS mod 5, ARNT TACC3 PPI -35 and CAL PDZ FP-2 0.
Screening O=C(CN1C(=O)C2C3C=CC(C3)C2C1=O)OCC(=O)c1ccc(Cl)cc1 (centres undefined) returned Rce1 inhib inactive, AI-2 QS mod 27, ARNT TACC3 PPI -3, CAL PDZ FP-1 74* and CAL PDZ FP-2 0.
For O=C(O)c1cccc(O)c1O the results were Rce1 inhib inactive, AI-2 QS mod 8, ARNT TACC3 PPI 0, CAL PDZ FP-1 -5 and CAL PDZ FP-2 0.
For O=C1COc2ccc(C(=O)COC(=O)Cc3c(F)cccc3Cl)cc2N1 the results were ARNT TACC3 PPI 8, CAL PDZ FP-1 -7 and CAL PDZ FP-2 0.
Screening Cc1ccnc(NC(=O)CCC(=O)N(CC(=O)NC(C)(C)C)c2ccc3c(c2)OCCO3)c1 returned Rce1 inhib inactive, AI-2 QS mod 19, CAL PDZ FP-1 -5 and CAL PDZ FP-2 0.
`Cc1ccccc1-c1cc(C(=O)O)n(CC2CC(c3cccnc3)=NO2)n1` (centres undefined) gave ARNT TACC3 PPI 0, CAL PDZ FP-1 2 and CAL PDZ FP-2 0.
`Nc1c(C(=O)Nc2ccccc2)nnn1-c1ccc2c(c1)OCCO2` gave Rce1 inhib inactive, AI-2 QS mod 10, ARNT TACC3 PPI 29, CAL PDZ FP-1 80* and CAL PDZ FP-2 -1.
For Cc1ccc(S(=O)(=O)O)c(C)c1N1CCCC1=O the results were Rce1 inhib inactive, AI-2 QS mod 22, ARNT TACC3 PPI -7, CAL PDZ FP-1 0 and CAL PDZ FP-2 0.
CC(NC1=CC(=O)c2cccnc2C1=O)C(O)c1ccccc1 (centres undefined) was read as ARNT TACC3 PPI 47*, CAL PDZ FP-1 -7 and CAL PDZ FP-2 1.
For Cc1ccc(N=CC2=C(O)CC(C)(C)CC2=O)nc1 the results were Rce1 inhib inactive, AI-2 QS mod 43, ARNT TACC3 PPI 0, CAL PDZ FP-1 -3 and CAL PDZ FP-2 0.
For CCOc1ccc(NC(=S)N(Cc2ccc(N(C)C)cc2)Cc2ccco2)cc1 the results were Rce1 inhib inactive, AI-2 QS mod 10, ARNT TACC3 PPI 17* and CAL PDZ FP-1 4.

Source: PubChem BioAssay
